Assay results from paper PMC9201701 (RSC Advances, 2022).
Entries after “also recorded” stand apart in the source; their conditions may differ.

Experiments:
HCT-116 = experiment: MTT cytotoxicity assay, HCT-116; format: cell-based, human; settings: for Cytotoxicity IC50, HCT-116: 72 hours, MTT assay; for IC50: Homo sapiens, HCT-116, 72 h, read-out: Cytotoxicity IC50, HCT-116
[1] = MTT cytotoxicity assay, vero cells; format: cell-based, African Green Monkey; settings: African green monkey, Vero cells (normal kidney cells)
HT-29 = experiment: MTT cytotoxicity assay, HT-29; format: cell-based, human; settings: for Cytotoxicity IC50, HT-29: 72 hours, MTT assay; for IC50: Homo sapiens, HT-29, 72 h, read-out: Cytotoxicity IC50, HT-29
MCF-7 = experiment: MTT cytotoxicity assay, MCF-7; format: cell-based, human; settings: for Cytotoxicity IC50, MCF-7: 72 hours, MTT assay; for IC50: Homo sapiens, MCF7, 72 h, read-out: Cytotoxicity IC50, MCF-7
[2] = tested on: HCT-116, HT-29, MCF-7 and vero cell lines; experiment: MTT cytotoxicity assay, stated over all four cell lines; format: cell-based; settings: for Cytotoxicity against all tested cell lines, in words: HCT-116, HT-29, MCF-7 and vero cells; for IC50: read-out: IC50 range over all cell lines
Summary of the method: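 Cells grown in RPMI 1640 with 10% FBS, penicillin and streptomycin at 37 °C, 5% CO2. Solvent controls got 1:1 DMSO/EtOH. After exposure, medium replaced with fresh medium containing MTT (0.5 mg mL−1 in PBS) for 2 h. […] Viability % = sample/control (A550−A655) × 100. Four replicates.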

HeLa = settings: read-out: Cytotoxicity IC50, HeLa; cited from earlier work
KB = settings: read-out: Cytotoxicity IC50, KB; cited from earlier work
MRC-5 = settings: read-out: Cytotoxicity IC50, MRC-5; cited from earlier work
Pythium insidiosum = settings: compared with amphotericin-B standard; cited from earlier work
vero cells = experiment: MTT cytotoxicity assay, vero cells; format: cell-based, African Green Monkey; settings: for Cytotoxicity IC50, Vero cell: 72 hours, MTT assay
HeLa cells = settings: read-out: Cytotoxicity IC50, HeLa cells; ref 9 (Posri et al., 2021); cited from earlier work
HepG2 cell line = settings: read-out: Cytotoxicity IC50, HepG2 cell line; cited from earlier work

Molecule | IC50 at 72 h [1] | Cytotoxicity IC50, HT-29 (HT-29) | IC50 (HCT-116) | IC50 (HT-29) | IC50 (MCF-7) | IC50 [2] | other results
COc1cc(-c2coc3cc(OC(C)=O)cc(O)c3c2=O)c(OC)cc1OC(C)=O [Compound 3, 7,4′-Diacetoxy-5-hydroxy-2′,5′-dimethoxyisoflavone] | 112 ± 12.3 µM | Inactive | – | – | – | – | Cytotoxicity IC50, HCT-116 (HCT-116): Inactive; Cytotoxicity IC50, MCF-7 (MCF-7): Inactive
COc1cc(-c2coc3cc(O)cc(O)c3c2=O)c(OC)cc1O [Compound 1, Olibergin A] | 88.8 ± 4.33 µM | – | 79.2 ± 4.78 µM | 32.2 ± 1.73 µM | 72.1 ± 1.12 µM | – | Cytotoxicity against all tested cell lines, in words [2]: weak activity; IC50 (HeLa): 59.8 µM; IC50 (KB): 48.1 µM; IC50 (MRC-5): 25 µM
COc1ccc(C2COc3cc(O)ccc3C2)c(O)c1 (single isomer, unassigned; (-)) [(−)-vestitol] | – | – | – | – | – | – | Antifungal activity against Pythium insidiosum (Pythium insidiosum): strongest antifungal activity
5-Hydroxy-7,4′-dimesyl-2′,5′-dimethoxyisoflavone [Compound 2] | – | Inactive | – | – | – | – | Cytotoxicity IC50, HCT-116 (HCT-116): Inactive; Cytotoxicity IC50, Vero cell (vero cells): Inactive; Cytotoxicity IC50, MCF-7 (MCF-7): Inactive
COc1cc(OC)c2c(=O)c(-c3cc(OC)c(OC)cc3OC)coc2c1 [Compound 6, 5,7,2′,4′,5′-Pentamethoxyisoflavone] | > 269 µM | – | 178 ± 2.23 µM | 154 ± 12.1 µM | 98.5 ± 15.4 µM | – | Cytotoxicity against all tested cell lines, in words [2]: weak activity
COc1cc(O)c2c(=O)c(-c3cc(OC)c(OC)cc3OC)coc2c1 [Compound 5, 5-Hydroxy-7,2′,4′,5′-tetramethoxyisoflavone] | 13.5 ± 0.84 µM | – | 19 ± 0.7 µM | 10.8 ± 1.65 µM | 12.5 ± 0.7 µM | 10 to 19 µM | –
COc1cc(O)c2c(c1)OCC(c1cc(OC)c(OC)cc1OC)C2=O (stereo not drawn) [Compound 9, 5-Hydroxy-7,2′,4′,5′-tetramethoxyisoflavanone] | 33.5 ± 1.25 µM | – | 37.1 ± 1.28 µM | 19.2 ± 1.86 µM | 31 ± 1.89 µM | 19 to 37 µM | –
COc1cc(OC)c2c(c1)OCC(c1cc(OC)c(OC)cc1OC)C2=O (stereo not drawn) [Compound 10, 5,7,2′,4′,5′-Pentamethoxyisoflavanone] | 116 ± 20.2 µM | Inactive | 30.3 ± 1.15 µM | – | 73.8 ± 0.77 µM | – | Cytotoxicity against normal cells (vero cell line), in words (vero cells; vero cell line): weak cytotoxicity; also recorded: weak activity
COc1cc(OC)c2c(c1)OCC(c1cc(OC)c(OC)cc1OC)C2 (stereo not drawn) [Compound 11, 5,7,2′,4′,5′-Pentamethoxyisoflavan] | 31.1 ± 4.99 µM | – | 28.9 ± 3.19 µM | 29.38 ± 0.08 µM | 21.1 ± 2.61 µM | 19 to 37 µM | –
CC(C)=CCC/C(C)=C/Cc1c(O)ccc2c1OC[C@H]1c3cc4c(cc3O[C@@H]21)OCO4 [R,R-Velucarpin A] | – | – | – | – | – | – | IC50 (HeLa cells): 10.9 ± 0.42 µM
COc1cc(O)c2c(c1)OCC(c1cc(OC)c(OC)cc1OC)C2=NN (stereo not drawn) [Compound 14, 5-Hydroxy-7,2′,4′,5′-tetramethoxyisoflavanone hydrazone] | – | Inactive | – | – | – | – | Cytotoxicity against all tested cell lines, in words [2]: inactive; Cytotoxicity IC50, HCT-116 (HCT-116): Inactive; Cytotoxicity IC50, Vero cell (vero cells): Inactive; Cytotoxicity IC50, MCF-7 (MCF-7): Inactive
COc1cc(C2COc3cc(O)cc(O)c3C2=O)c(OC)cc1O (stereo not drawn) [Compound 8, 5,7,4′-Trihydroxy-2′,5′-dimethoxyisoflavanone] | 93.6 ± 10.2 µM | – | 92.7 ± 1.84 µM | 69.9 ± 6.47 µM | 148 ± 1.96 µM | 69 to 147 µM | –
C=C(C)[C@H]1Cc2c(ccc3c2O[C@@H]2COc4cc(OC)c(OC)cc4[C@]2(O)C3=O)O1 [(−)-12α-hydroxyrotenone] | – | – | – | – | – | – | IC50 (HepG2 cell line): 18 ± 1.51 µM
7,4′-Dibutoxy-5-hydroxy-2′,5′-dimethoxyisoflavone [Compound 4] | – | Inactive | – | – | – | – | Cytotoxicity IC50, HCT-116 (HCT-116): Inactive; Cytotoxicity IC50, Vero cell (vero cells): Inactive; Cytotoxicity IC50, MCF-7 (MCF-7): Inactive
COc1cc(O)c2c(c1)OCC(c1cc(OC)c(OC)cc1OC)C2=NO (stereo not drawn) [Compound 15, 5-Hydroxy-7,2′,4′,5′-tetramethoxyisoflavanone oxime] | 29.8 ± 4.85 µM | – | 26.4 ± 0.05 µM | 38.6 ± 2.77 µM | 28.9 ± 3.94 µM | 26 to 38 µM | –
